Source: PubChem BioAssay
Only a selection was taken, and hits are over-represented in it overall.
CHOP UPR activ: apoptotic UPR (CHOP) activation; CHO-CHOP luciferase reporter, luminescence; percent of tunicamycin response over DMSO baseline; activation, % at 10 µM; 0.34% of 330,000 active; AID 449763;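 active means at 10 µM dose, activation of 40% or more, normalized to positive control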
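Assay system: CHO cells with stable CHOP pathway luciferase reporter; Buffer or medium: F12 plus 10% serum; Times: 16-18 h cell attachment, then 6 h compound exposure, 37 °C; Signal: luciferase luminescence; Read-out basis: percent activation relative to tunicamycin control; Control set: tunicamycin high control, DMSO low control.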
H9c2 protect: protects H9c2 cardiomyocytes from peroxide injury; protection from H2O2 cell death, % at 20 µM; AID 588492; H2O2 injury protection, ATPLite, 2 h; 0.63% of 360,000 active;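 active means compounds giving at least 50% protection of heart cells from peroxide-induced death in the single-dose screen, raw or plate-pattern-corrected value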
CHOP inh: inhibitors of CHOP induction in ER stress response | CHO-K1 CHOP-promoter luciferase, tunicamycin-induced, 15-18 h | inhibition, % at 10 µM | 3.8% of 220,000 active | AID 2732;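 active means compounds that reduced the stress-induced luciferase reporter signal by more than about 70% of percent inhibition, limit read from the data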
XBP1 UPR activ: adaptive UPR (XBP1) activation | 0.33% of 330,000 active | AID 463104 | CHO-XBP1 luciferase reporter, IRE1-XBP1 UPR activation, luminescence; percent of tunicamycin response, DMSO as zero | activation, % at 20 µM;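 active means versus positive control, 20 µM dose yields 30% or more activation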
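assay system = CHO-XBP1 luciferase reporter cells | amount = 1000 cells/well | buffer or medium = F12 plus 10% FBS | compound dosing = single point, 20 µM final compound, 1% DMSO | incubation = 16-18 h cell attachment at 37 °C, then 6 h compound exposure | detection = Steady-Glo luminescence read | controls = tunicamycin 10 µg/mL and vehicle-only wells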
hiPSC survival: increases survival of single human iPS cells; AID 602274; 0.044% of 360,000 active; survival enhancement, % at 20 µM; hiPSC single-cell survival, ATPlite luminescence; 100% = ROCK inhibitor wells, 0% = DMSO; in the data active means survival enhancement above about 18%;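 further: cells exposed to compounds for 16 hours before the ATP read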
CHOP confirm: confirmation of CHOP induction inhibitors | AID 504437 | shares compounds with CHOP inh | 45% of 2,100 active | CHO-CHOP promoter luciferase reporter, tunicamycin-induced, luminescence | inhibition, % at 10 µM;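 active means mean of three repeat readings of reporter signal inhibition above a set limit, cut at about 70% in these data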
Each line names hits and unclear results; the compound was inactive in the other large screens (follow-up assays come after a bar, where shown).

OC(c1cc(F)cc(Cl)c1)c1ncc(-c2cccc(C(F)(F)F)c2)[nH]1 (stereo not given)	none (no result: CHOP UPR activ, CHOP inh, XBP1 UPR activ)
Cc1c(C)n(CC(O)CSc2ccccc2)c2ccccc12 (stereo not given)	none (no result: CHOP UPR activ, H9c2 protect, CHOP inh, XBP1 UPR activ)
CCCC(=O)Nc1cccc2c1CCCC2	none
CCCCCCn1cc(CN2CC(N(C)CCC)CS2(=O)=O)nn1 (stereo not given)	none (no result: CHOP UPR activ, H9c2 protect, CHOP inh, XBP1 UPR activ)
CC1(C)Oc2ccc3ccc(=O)oc3c2/C(=C/Nc2cccc(O)c2)C1=O	CHOP inh 106 | CHOP confirm inactive
O=c1c(Cl)c(Cl)cnn1Cc1nnc(-c2ccc(Cl)cc2)o1	CHOP inh 107 (no result: CHOP UPR activ, XBP1 UPR activ) | CHOP confirm inactive
CN1C2CC(OC(=O)[C@H](CO)c3ccccc3)CC1C1OC12 (stereo not given in full)	none (no result: CHOP UPR activ, H9c2 protect, XBP1 UPR activ, hiPSC survival)
CN1OC[C@@H]2CN(C(=O)C(C)(C)C)[C@H](c3ccc(-c4cccnc4)cc3)C[C@@H]21	none (no result: CHOP UPR activ, CHOP inh, XBP1 UPR activ)
COc1ccc(C(C(=O)NC2CCCCC2)N(C(=O)CCl)c2ccc(Cl)cc2)cc1 (stereo not given)	CHOP inh 107 | CHOP confirm inactive
COc1ccccc1-c1cc(C(F)(F)F)nc(S(=O)(=O)CCCC(=O)O)n1	none
COc1ccc(CNc2nc3ccccc3s2)cc1OC	none (no result: CHOP inh)
COc1ccc(CC(=O)Nc2cccc(-c3nnc(-c4cccc(C)c4)o3)c2)cc1OC	none (no result: CHOP inh) | CHOP confirm 113
CCC1CCCCN1S(=O)(=O)c1ccc(C(=O)Nc2nnc(-c3ccccc3Cl)o2)cc1 (stereo not given)	CHOP inh 107 | CHOP confirm 102
CCNC(=O)C1(C)CCN(Cc2csc(-c3ccccc3)n2)C1 (stereo not given)	none (no result: CHOP UPR activ, CHOP inh, XBP1 UPR activ)
CCc1nc(N)c(C#N)c(-c2ccc(F)cc2)c1C	none
Cc1[nH]n(-c2ccccc2)c(=O)c1/C=C1/C=c2ccccc2=N1	CHOP inh 103 (no result: CHOP UPR activ, XBP1 UPR activ) | CHOP confirm 78
O=C(NCc1ccccc1Cl)C1CCC(CNc2nc(=S)[nH]c3ccccc23)CC1 (stereo not given)	CHOP inh 98 | CHOP confirm inactive
CC1(C(=O)NS(=O)(=O)c2cccc(C#N)c2)CCN1C(=O)c1cccc2ccccc12 (stereo not given)	none (no result: CHOP UPR activ, CHOP inh, XBP1 UPR activ)
CC(C)CCN(C(=O)Cc1ccc(Cl)c(Cl)c1)c1c(N)n(Cc2ccccc2)c(=O)[nH]c1=O	CHOP inh 103 | CHOP confirm 108
Cc1ccc(NC(=O)CSc2ncccn2)cc1S(=O)(=O)N1CCOCC1	none (no result: CHOP inh)
CC(C)(C)C1C/C(=C/c2ccccn2)C(=O)/C(=C/c2ccccn2)C1 (stereo not given)	CHOP inh 109 | CHOP confirm 137
Oc1ccc(Br)cc1-c1cc(-c2ccccc2F)[nH]n1	CHOP inh 98 | CHOP confirm 100
CCc1ccc(C(=O)Cn2ncc(Cl)c(Cl)c2=O)cc1	none
O=C1C=CC(=O)N1CCCCCCN1C(=O)C=CC1=O	CHOP inh 107 (no result: CHOP UPR activ, H9c2 protect, XBP1 UPR activ, hiPSC survival) | CHOP confirm 116
Cc1ccc2nc(-c3ccc(SCC(=O)Nc4nnc(C)s4)nc3)[nH]c2c1	CHOP inh 105 | CHOP confirm inactive
COc1c(C)cc(Br)cc1C(=O)Nc1cccc(NC(=O)c2ccco2)c1	none
Cc1cccc(NC(=O)/C(=C\c2ccc([N+](=O)[O-])o2)NC(=O)c2ccc(Cl)cc2)c1	CHOP inh 101 (no result: CHOP UPR activ, XBP1 UPR activ) | CHOP confirm inactive
O=C(CN1CCN(c2ncc(C(F)(F)F)cc2Cl)CC1)NCCNc1ncc(C(F)(F)F)cc1Cl	CHOP inh 101 | CHOP confirm 106
CC(C(=O)NC1=NCCS1)N1C(=O)c2ccccc2C1=O (stereo not given)	none
COc1ccc(OC)c(NC(=O)c2cc(-c3cc(Cl)ccc3O)n[nH]2)c1	CHOP inh 103 | CHOP confirm inactive
CCC(C)[C@H](NC(=O)OC(C)(C)C)C(=O)N/N=C/C1=Cc2ccccc2OC1 (stereo not given in full)	CHOP inh 106 | CHOP confirm inactive
O=C(COc1cc(Cl)c(Cl)cc1Cl)Nc1ccncc1	none
COc1ccc(C2=NN(c3ccccc3)C(=O)/C2=C\c2ccc(O)c(OC)c2)cc1	none
COc1ccc(S(=O)(=O)N2CCC(C(=O)N[C@H](C(=O)NCc3ccccc3)C(C)C)CC2)cc1	none (no result: CHOP UPR activ, CHOP inh, XBP1 UPR activ)
CCN(CC)C(=O)N1c2ccccc2Sc2ccccc21	none (no result: CHOP inh)
